# Measurements collected from several papers.
# Lines come from different studies, so protocols differ.
Compound,organism,assay,system,conditions,measurement,result
COC1=CC2=[N+](C)CCc3c[nH]c(c32)C1=O,Babesia divergens,"parasite growth, SYBR Green",,"60 h, blood stage",IC50,1000 nM
CN(Cc1ccc(C(C)(C)C)cc1)Cc1cccc2ccccc12,Trichophyton mentagrophytes,"microbial growth, disc diffusion",ATCC18748,"0.002 µg/mL, 72 h",inhibition zone,27.8 mm
N#Cc1c(-c2ccc(OCc3ccccc3)cc2)c(C(N)=O)c(N)n(N)c1=O,Enterobacter cloacae,"microbial growth, well diffusion",ATCC23355,500 µg/mL,inhibition zone,10 mm
NC1=CC2=NCCc3c[nH]c(c32)C1=O,Babesia divergens,"parasite growth, SYBR Green",,"60 h, blood stage",IC50,411 nM
N#Cc1c(-c2ccc(Cl)cc2Cl)c(C(N)=O)c(N)n(N)c1=O,Enterobacter cloacae,"microbial growth, well diffusion",ATCC23355,500 µg/mL,inhibition zone,14 mm
COC1=CC(=O)c2ccccc2C1=O,Trichophyton mentagrophytes,"microbial growth, broth dilution",ATCC9533,96 h,MIC,6.25 µg/mL
CN(C)c1ccc(-c2c(C(N)=O)c(N)n(N)c(=O)c2C#N)cc1,Enterobacter cloacae,"microbial growth, well diffusion",ATCC23355,500 µg/mL,inhibition zone,17 mm
Cn1cc2c3c1C(=O)C(NCCc1ccc(O)cc1)=CC3=[N+](C)CC2,Babesia divergens,"parasite growth, SYBR Green",,"60 h, blood stage",IC50,12.2 nM
O=C1C(Br)=C(Br)C(=O)c2ccccc21,Trichophyton mentagrophytes,"microbial growth, broth dilution",ATCC9533,96 h,MIC,< 1.56 µg/mL
CN(Cc1ccc(C2(C(F)(F)F)CC2)cc1)Cc1cccc2ccccc12,Trichophyton mentagrophytes,"microbial growth, disc diffusion",ATCC18748,"0.256 µg/mL, 72 h",inhibition zone,≥ 55 mm
O=C1c2[nH]cc3c2C(=NCC3)c2c(-c3ccc(O)cc3)c[nH]c21,Babesia divergens,"parasite growth, SYBR Green",,"60 h, blood stage",IC50,614 nM
CC(=O)Oc1ccc(-c2c(C(N)=O)c(N)n(N)c(=O)c2C#N)cc1,Enterobacter cloacae,"microbial growth, well diffusion",ATCC23355,500 µg/mL,inhibition zone,12 mm
